Data: ChEMBL document CHEMBL3393023, “Benzimidazole-containing HCV NS5A inhibitors: effect of 4-substituted pyrrolidines in balancing genotype 1a and 1b potency” (Bioorg Med Chem Lett, 2015)
pEC50: −log10 of the molar value.

Assays:
[1] = Cytotoxicity against human Huh7ET cells by [3H]-thymidine incorporation assay; assay type: cell-based; settings: Huh7ET cells (Huh-7)
Procedure, shortened: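 Huh-7 ET cells were exposed to 12 test-compound concentrations, each in duplicate. Viability was read by [3H]-thymidine incorporation and CC50 was derived from the curve. A run was accepted only when the positive-control CC50 fell within 40% of its mean value.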

[2] = system: Hepatitis C virus; assay: Antiviral activity against Hepatitis C virus genotype 1a infected in W11.8 cells assessed as decrease in NS5A expression in replicon cell after 4 days by luminescence based ELISA; assay type: functional, Hepacivirus hominis; settings: subtype 1a, W11.8, 96 h
[3] = system: Hepatitis C virus; assay: Antiviral activity against Hepatitis C virus genotype 1b infected in human Huh-5.2 cells assessed as decrease in HCV replicon RNA replication after 4 days by luciferase assay; assay type: functional, cell-based, Hepacivirus hominis; settings: Huh-5-2, 96 h

Row | SMILES | pEC50 [2] | pEC50 [3] | CC50 [1]
1 | COC(=O)N[C@H](C(=O)N1CCC[C@H]1c1nc2cc(-c3ccc(-c4ccc5[nH]c([C@@H]6CCCN6C(=O)[C@@H](NC(=O)OC)C(C)C)nc5c4)c(C)c3)ccc2[nH]1)C(C)C | 9.08 | 11.22 | 3000 nM
2 | COC(=O)N[C@H](C(=O)N1CCC[C@H]1c1nc2cc(-c3cc(C)c(-c4ccc5[nH]c([C@@H]6CCCN6C(=O)[C@@H](NC(=O)OC)C(C)C)nc5c4)cc3C)ccc2[nH]1)C(C)C | 9.05 | 11.22 | 5000 nM
3 | COC(=O)N[C@H](C(=O)N1C[C@H](OC)C[C@H]1c1nc2cc(-c3ccc(-c4ccc5[nH]c([C@@H]6C[C@@H](OC)CN6C(=O)[C@@H](NC(=O)OC)C(C)C)nc5c4)cc3)ccc2[nH]1)C(C)C | 8.91 | 10.47 | 6000 nM
4 | COC(=O)N[C@H](C(=O)N1C[C@H](C)C[C@H]1c1nc2cc(-c3ccc(-c4ccc5[nH]c([C@@H]6C[C@@H](C)CN6C(=O)[C@@H](NC(=O)OC)C(C)C)nc5c4)cc3)ccc2[nH]1)C(C)C | 10.55 | 11.15 | 14000 nM
5 | COC(=O)N[C@H](C(=O)N1C[C@H](F)C[C@H]1c1nc2cc(-c3ccc(-c4ccc5[nH]c([C@@H]6C[C@@H](F)CN6C(=O)[C@@H](NC(=O)OC)C(C)C)nc5c4)cc3)ccc2[nH]1)C(C)C | 8.96 | 10.74 | 14000 nM
6 | COC(=O)N[C@H](C(=O)N1CCC[C@H]1c1nc2cc(CCc3ccc4[nH]c([C@@H]5CCCN5C(=O)[C@@H](NC(=O)OC)C(C)C)nc4c3)ccc2[nH]1)C(C)C | 6.16 | 10.12 | > 20000 nM
7 | COC(=O)N[C@H](C(=O)N1CCC[C@H]1c1nc2ccc(-c3ccc4nc([C@@H]5CCCN5C(=O)[C@@H](NC(=O)OC)C(C)C)[nH]c4c3)cc2[nH]1)C(C)C | < 5.70 | 7.59 | > 20000 nM
8 | COC(=O)N[C@H](C(=O)N1CC(F)(F)C[C@H]1c1nc2cc(-c3ccc(-c4ccc5[nH]c([C@@H]6CC(F)(F)CN6C(=O)[C@@H](NC(=O)OC)C(C)C)nc5c4)cc3)ccc2[nH]1)C(C)C | 9.30 | 11.40 | 13000 nM
9 | COC(=O)N[C@H](C(=O)N1CC(C)(C)C[C@H]1c1nc2cc(-c3ccc(-c4ccc5[nH]c([C@@H]6CC(C)(C)CN6C(=O)[C@@H](NC(=O)OC)C(C)C)nc5c4)cc3)ccc2[nH]1)C(C)C | 10.52 | 10.96 | > 20000 nM
10 | COC(=O)N[C@H](C(=O)N1C[C@@H](OC)C[C@H]1c1nc2cc(-c3ccc(-c4ccc5[nH]c([C@@H]6C[C@H](OC)CN6C(=O)[C@@H](NC(=O)OC)C(C)C)nc5c4)cc3)ccc2[nH]1)C(C)C | 10.28 | 10.51 | > 20000 nM
11 | COC(=O)N[C@H](C(=O)N1C[C@H](O)C[C@H]1c1nc2cc(-c3ccc(-c4ccc5[nH]c([C@@H]6C[C@@H](O)CN6C(=O)[C@@H](NC(=O)OC)C(C)C)nc5c4)cc3)ccc2[nH]1)C(C)C | 7.82 | 10.00 | > 20000 nM
12 | COC(=O)N[C@H](C(=O)N1CCC[C@H]1c1nc2cc(-c3ccc(-c4ccc5[nH]c([C@@H]6CCCN6C(=O)[C@@H](NC(=O)OC)C(C)C)nc5c4)c(F)c3)ccc2[nH]1)C(C)C | 9.08 | 10.92 | 6000 nM
13 | COC(=O)N[C@H](C(=O)N1C[C@@H](F)C[C@H]1c1nc2cc(-c3ccc(-c4ccc5[nH]c([C@@H]6C[C@H](F)CN6C(=O)[C@@H](NC(=O)OC)C(C)C)nc5c4)cc3)ccc2[nH]1)C(C)C | 8.31 | 10.09 | 11000 nM
14 | COC(=O)N[C@H](C(=O)N1CCC[C@H]1c1ncc(-c2ccc(-c3ccc(-c4ccc5nc([C@@H]6CCCN6C(=O)[C@@H](NC(=O)OC)C(C)C)[nH]c5c4)cc3)cc2)[nH]1)C(C)C | 9.86 | 10.89 | 

Continued by rising pEC50 [2], values first:

Row | pEC50 [2] | pEC50 [3] | SMILES | CC50 [1]
15 | 6.42 | 7.70 | COC(=O)N[C@H](C(=O)N1CCC[C@H]1c1nc2cc(-c3cccc(-c4ccc5[nH]c([C@@H]6CCCN6C(=O)[C@@H](NC(=O)OC)C(C)C)nc5c4)c3)ccc2[nH]1)C(C)C | 6000 nM
16 | 7.55 | 10.66 | COC(=O)N[C@H](C(=O)N1CCC[C@H]1c1nc2ccc(C#Cc3ccc4nc([C@@H]5CCCN5C(=O)[C@@H](NC(=O)OC)C(C)C)[nH]c4c3)cc2[nH]1)C(C)C | > 20000 nM
17 | 7.74 | 10.62 | COC(=O)N[C@H](C(=O)N1CCC[C@H]1c1nc2ccc(C#CC#Cc3ccc4nc([C@@H]5CCCN5C(=O)[C@@H](NC(=O)OC)C(C)C)[nH]c4c3)cc2[nH]1)C(C)C | 13000 nM
18 | 8.54 | 11.00 | COC(=O)N[C@H](C(=O)N1CCC[C@H]1c1nc2cc(-c3ccc(-c4ccc5[nH]c([C@@H]6CCCN6C(=O)[C@@H](NC(=O)OC)C(C)C)nc5c4)c(C)c3C)ccc2[nH]1)C(C)C | 7000 nM
19 | 9.03 | 11.00 | COC(=O)N[C@H](C(=O)N1CCC[C@H]1c1nc2ccc(-c3ccc(-c4ccc5nc([C@@H]6CCCN6C(=O)[C@@H](NC(=O)OC)C(C)C)[nH]c5c4)s3)cc2[nH]1)C(C)C | 6000 nM
20 | 9.26 | 10.92 | COC(=O)N[C@H](C(=O)N1CCC[C@H]1c1nc2ccc(-c3ccc(-c4ccc5nc([C@@H]6CCCN6C(=O)[C@@H](NC(=O)OC)C(C)C)[nH]c5c4)cc3)cc2[nH]1)C(C)C | 6000 nM
21 | 9.44 | 10.89 | COC(=O)N[C@H](C(=O)N1CCC[C@H]1c1nc2cc(-c3ccc(-c4ccc5nc([C@@H]6CCCN6C(=O)[C@@H](NC(=O)OC)C(C)C)[nH]c5c4)cc3OC)ccc2[nH]1)C(C)C | 6000 nM
22 | 10.07 | 10.72 | CC[C@H]1C[C@@H](c2nc3cc(-c4ccc(-c5ccc6[nH]c([C@@H]7C[C@H](CC)CN7C(=O)[C@@H](NC(=O)OC)C(C)C)nc6c5)cc4)ccc3[nH]2)N(C(=O)[C@@H](NC(=O)OC)C(C)C)C1 | > 20000 nM
23 | 10.52 | 11.30 | COC(=O)N[C@H](C(=O)N1C[C@@H](C(F)(F)F)C[C@H]1c1nc2cc(-c3ccc(-c4ccc5[nH]c([C@@H]6C[C@H](C(F)(F)F)CN6C(=O)[C@@H](NC(=O)OC)C(C)C)nc5c4)cc3)ccc2[nH]1)C(C)C | 13000 nM
24 | 10.59 | 10.43 | COC(=O)N[C@H](C(=O)N1C[C@@H](C)C[C@H]1c1nc2cc(-c3ccc(-c4ccc5[nH]c([C@@H]6C[C@H](C)CN6C(=O)[C@@H](NC(=O)OC)C(C)C)nc5c4)cc3)ccc2[nH]1)C(C)C | > 20000 nM
25 | 10.74 | 10.62 | COC(=O)N[C@H](C(=O)N1C[C@@H](C)C[C@H]1c1nc2cc(C#CC#Cc3ccc4[nH]c([C@@H]5C[C@H](C)CN5C(=O)[C@@H](NC(=O)OC)C(C)C)nc4c3)ccc2[nH]1)C(C)C | 
